Assay results collected from several papers.
Target: Dual specificity mitogen-activated protein kinase kinase 4 (MAP2K4, Homo sapiens, UniProt P45985)
Residues used in one study (P45985 1-399): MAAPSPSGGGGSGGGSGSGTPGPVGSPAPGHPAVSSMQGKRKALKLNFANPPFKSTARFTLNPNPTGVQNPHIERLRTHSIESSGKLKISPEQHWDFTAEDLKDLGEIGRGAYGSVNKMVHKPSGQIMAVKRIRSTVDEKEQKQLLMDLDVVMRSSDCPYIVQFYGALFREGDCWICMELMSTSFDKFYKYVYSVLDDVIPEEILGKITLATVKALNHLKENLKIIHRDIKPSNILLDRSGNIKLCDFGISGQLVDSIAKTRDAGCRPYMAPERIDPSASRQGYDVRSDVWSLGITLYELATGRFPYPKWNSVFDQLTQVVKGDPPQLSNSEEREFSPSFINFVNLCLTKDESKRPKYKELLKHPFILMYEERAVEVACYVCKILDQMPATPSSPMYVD

SMILES | test | setting | remaining binding
COc1cc(-c2cn(C3CCc4ccccc4N(CC(F)(F)F)C3=O)nn2)ccc1-n1ccc(C)n1 (centres unmarked) | cell-free assay, competition with immobilised ligand | 1 µM | 100%
FC(F)(F)Oc1cccc(-c2cnc3ccc(-c4ccncc4)nn23)c1 | cell-free assay, competition with immobilised ligand | 5 µM | 69%
CCC(=O)N[C@@H]1CC[C@H](C(=O)N(C)c2ccc(-c3nc4ccccc4o3)cc2)C1 | cell-free assay, competition with immobilised ligand | 1 µM | 100%
O=C(NCC1CCOCC1)c1n[nH]cc1NC(=O)c1c(F)cccc1F | binding, competition with immobilised ligand | 1 µM | 68%
CN(C)c1nccc(-c2cnn3ncccc23)n1 | binding | 1 µM | 81%
CC(=O)N1CCC(c2ccc(C(=O)NC3=NCCN3)cc2C(F)(F)F)CC1 | cell-free assay, competition with immobilised ligand | 1 µM | 100%
O=C(NCCCN1CCOCC1)c1ccc(Nc2nccc(-c3cc4ccccc4s3)n2)cc1 | binding, competition with immobilised ligand | 1 µM | 69%
Nc1c(C(=O)NCc2ccc(C(=O)NCCCC3CCCCC3)cc2)cnn1-c1ccccc1 | cell-free assay, competition with immobilised ligand | 0.1 µM | 100%
COc1cnc(Nc2cccc(S(N)(=O)=O)c2)nc1N1CCN(c2ccccc2)C(=O)C1 | binding, competition with immobilised ligand | 1 µM | 71%
CN(C)c1nccc(-c2cnc3ncccn23)n1 | binding | 1 µM | 84%
O=C(c1ccc(Nc2nccc(-c3cc4ccccc4s3)n2)cc1)N1CCC(N2CCCC2)CC1 | binding, competition with immobilised ligand | 1 µM | 78%
O=C1CCc2cc(Nc3cc(OC4CCOCC4)c([N+](=O)[O-])cc3Cl)ccc2N1 | cell-free assay, competition with immobilised ligand | 1 µM | 100%
c1cnn2ncc(-c3ccnc(N4CCC45COC5)n3)c2c1 | binding | 1 µM | 62%
Cc1cc(C)c(-n2ccn3nc(-c4cccnc4)cc23)cc1NC(=O)c1cc(C#N)cc(S(F)(F)(F)(F)F)c1 | cell-free assay, competition with immobilised ligand | 0.1 µM | 74.7%
N[C@H]1CCN(c2nccc(-c3cnn4ncccc34)n2)C1 | binding | 1 µM | 86%
COc1ncc2cc3ccccc3nc2c1C#N | cell-free assay, competition with immobilised ligand | 5 µM | 100%
COc1ccnn2ncc(-c3ccnc(N(C)C)n3)c12 | binding | 1 µM | 100%
c1cncc(-c2cccc(Nc3nccc(NC4CCCCC4)n3)c2)c1 | binding, competition with immobilised ligand | 10 µM | 64%
O=C(c1ccc(Nc2ncc(Cl)c(-c3ccc(Cl)s3)n2)cc1)N1CCC(N2CCCC2)CC1 | binding, competition with immobilised ligand | 1 µM | 42%
CN(C)c1ncc(F)c(-c2cnn3ncccc23)n1 | binding | 1 µM | 100%
